16 compounds from ChEMBL document CHEMBL3864184, “Optimization of Highly Kinase Selective Bis-anilino Pyrimidine PAK1 Inhibitors” (ACS Med Chem Lett, 2016) can be followed below.

Data set [1] can be described thus: Distribution coefficient, logD of the compound. Format: physicochemical. To be noted: octanol/water.
Data set [2] in a line: Intrinsic clearance in rat hepatocytes assessed per million cells. To be noted: read-out: CLH. It counts as ADME, cell-based, Hepatocyte.
Data set [3] in a line: Clearance in mouse at 0.5 mg/kg, iv. It counts as ADME, organism-based. To be noted: in vivo.
The nature of data set [4]: Volume of distribution at steady state in mouse at 0.5 mg/kg, iv or 100 mg/kg, po. Format: ADME, organism-based. As to conditions: in vivo, read-out: Vdss.
Data set [5] can be described thus: Half life in mouse at 0.5 mg/kg, iv. It counts as ADME, organism-based. To be noted: in vivo.
A short description of data set [6]: Cmax in mouse at 100 mg/kg, po. It counts as ADME, organism-based. Also noted: dose 100 mg/kg, route oral. To be noted: in vivo.
A short description of data set [7]: Unbound fraction in mouse plasma at 0.5 mg/kg, iv or 100 mg/kg, po. Format: ADME, organism-based.
Data set [8] has as its system Mus musculus. Description: Acute toxicity in mouse at 100 mg/kg, po. It counts as organism-based. As to conditions: in vivo. The method, boiled down:
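Observed for visible signs of toxicity during a mouse pharmacokinetic study after an oral 100 mg/Kg dose. This was not a maximum tolerated dose study.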

Usually logD stands for the decadic logarithm of the distribution of all forms, ionised or not, between an organic phase and buffer at a given pH. A high value points to higher lipophilicity. Compound `CCS(=O)(=O)c1cc(Nc2ncc(F)c(N(C)c3cc(CO)c(C)cc3C)n2)ccc1N1CCN(C)CC1` came in with a pH-dependent lipophilicity (logD) in data set [1] of 3.8.
On the same count and under the same terms, then `CN(c1cc(CO)ccc1Cl)c1nc(Nc2cc(N3CCOCC3)cc(S(C)(=O)=O)c2)ncc1F`, with 3.7.
On the same count and under the same terms, in the case of `CCN(c1cc(CO)ccc1C)c1nc(Nc2ccc(N3CCN(C)CC3)c(S(=O)(=O)CC)c2)ncc1F` it was 3.5.
As for `CCn1c(=O)c(-c2ccc(-c3cncs3)cc2Cl)cc2cnc(Nc3ccc(N4CCN(C)CC4)cc3)nc21`, the logD in data set [1] is above 4.
`COCc1ccc(C)c(N(C)c2nc(Nc3cc(N4CCOCC4)cc(S(C)(=O)=O)c3)ncc2F)c1`: the logD in data set [1] was 3.7.
Take `Cc1ccc(CO)cc1N(C)c1nc(Nc2cc(N3CCOCC3)cc(S(C)(=O)=O)c2)ncc1F`: the logD in data set [1] was 3.3.
In turn, `Cc1cc(C)c(N(C)c2nc(Nc3ccc(N4CCN(C)CC4)cc3)ncc2F)cc1CO` came in with a logD in data set [1] of 3.
Same read-out and setting: then `CN(c1cccc(CO)c1)c1nc(Nc2cc(N3CCOCC3)cc(S(C)(=O)=O)c2)ncc1F`, with 3.
Usually clearance stands for the rate of elimination divided by the concentration. A low value points to a low capacity for elimination. As a reminder, the half-life is how long it takes for the measured level to halve. Read a low half-life as fast loss. By Cmax is commonly meant the maximum level reached in the sampled fluid or tissue. Usually fraction unbound stands for the share of the substance not bound to proteins or other matrix. In the case of `CCS(=O)(=O)c1cc(Nc2ncc(F)c(N(C)c3cc(CO)c(C)cc3C)n2)ccc1N1C[C@@H]2C[C@H]1CN2C`, the logD in data set [1] turned out to be 2.5. In addition, the hepatocyte CLint in data set [2] was 11 µL/min/1e6 cells. In addition, the clearance in data set [3] stood at 22 mL/min/kg. In data set [4], the Vd was 1.4 L/kg. Moreover, the half-life in data set [5] was 60 min. In addition, the highest level in data set [6] (Cmax) was 7.7 µM. The compound further returned a fraction unbound in data set [7] of 0.029. Also, in data set [8], the Activity result is “Non-Toxic”.
In data set [1], `CCS(=O)(=O)c1cc(Nc2ncc(F)c(N(Cc3ccccc3F)c3cc(CO)ccc3C)n2)ccc1N1CCN(C)CC1` came in with a logD of 3.3.
On the same count and under the same terms, then `CCS(=O)(=O)c1cc(Nc2ncc(F)c(N(C)c3cc(CO)ccc3C)n2)ccc1N1CCN(C)CC1`, with 3.
The compound `Cc1ccc(N(C)c2nc(Nc3cc(N4CCOCC4)cc(S(C)(=O)=O)c3)ncc2F)cc1CO` yielded a logD in data set [1] of 3.3.
Still for that read-out and setting: in the case of `Cc1ccc(CO)cc1N(C)c1nc(Nc2ccc(N3CCN(C)CC3)c(S(C)(=O)=O)c2)ncc1F` it was 2.6; in that of `CCS(=O)(=O)c1cc(Nc2ncc(F)c(N(Cc3ccccc3)c3cc(CO)ccc3C)n2)ccc1N1CCN(C)CC1`, 2.8; in that of `Cc1cc(C)c(N(C)c2nc(Nc3cc(N4CCOCC4)cc(S(C)(=O)=O)c3)ncc2F)cc1CO`, 3.8.
Same read-out and setting: in the case of `CCS(=O)(=O)c1cc(Nc2ncc(F)c(N(C)c3cc(CO)c(C)cc3C)n2)cc(N2CCOCC2)c1` it was 3.8.
